Results reported in ChEMBL document CHEMBL4480378, “Amide linked redox-active naphthoquinones for the treatment of mitochondrial dysfunction” (2019).
The source made the active and inactive calls. The calls are words filed in the database; no cut-off is given here.

Tests used:
HepG2 [1] = test: Cytoprotection against rotenone-induced mitochondrial dysfunction in human HepG2 cells assessed as increase in cell viability by measuring ATP levels at 10 uM preincubated for 48 hrs followed by rotenone-induction and measured after 24 hrs by luciferase-based assay; assay type: functional
Method in brief: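 5000 HepG2 cells per well preincubated with quinone (10 µM) for 2 days, then challenged with rotenone (1 µM) for 6 hours in HBSS. Post-incubated with quinone alone in HBSS for a further 24 h. Viability read as ATP content by luciferase reaction, as percentage of untreated (no rotenone) control. 3 independent experiments, n = 6 wells each; error bars SD.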

HepG2 [2] = test: Cytoprotection against rotenone-induced mitochondrial dysfunction in human HepG2 cells assessed as acute ATP rescue at 10 uM co-treated with rotenone for 1 hr by luciferase-based assay relative to control; assay type: functional
Method in brief: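 HepG2 cells, 15 000 per well, attached overnight; after 24 h co-incubated with quinone (10 µM) and rotenone (10 µM) for 1 hour in glucose-free growth media. ATP then measured immediately by luciferase reaction, expressed as percentage of untreated (no rotenone) control.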

[3] = Ratio of IC50 for cytotoxicity against rat RGC5 cells to IC50 for cytotoxicity against human HepG2 cells
Rattus norvegicus = species: Rattus norvegicus; test: Cytoprotection against rotenone-induced mitochondrial dysfunction in rat RGC5 cells assessed as increase in cell viability by measuring ATP levels at 10 uM preincubated for 48 hrs followed by rotenone-induction and measured after 24 hrs by luciferase-based assay; assay type: functional
[4] = Electrochemical behavior of the compound assessed as redox potential (Eox) corrected toward saturated calomel reference electrode by cyclic voltammetry
[5] = Electrochemical behavior of the compound assessed as redox potential (Ered) corrected toward saturated calomel reference electrode by cyclic voltammetry

For `COC(=O)[C@H](Cc1ccccc1)NC(=O)CCCC1=C(C)C(=O)c2ccccc2C1=O`, the Activity (HepG2 [1]) was 90 - 100%.
For `CCC[C@H](NC(=O)CCCC1=C(C)C(=O)c2ccccc2C1=O)C(=O)OC(C)(C)C`, the Activity (HepG2 [1]) was 90 - 100%.
Work on `CC1=C(CCCC(=O)NCCc2c[nH]c3ccccc23)C(=O)c2ccccc2C1=O` yielded an Activity (HepG2 [1]) of 100% and an Activity (HepG2 [2]) of 100%.
With `CC1=C(CCCC(=O)N[C@@H](Cc2ccccc2)C(=O)OC(C)(C)C)C(=O)c2ccccc2C1=O` the Activity (HepG2 [1]) was 90 - 100%.
In the case of `CC1=C(CCCC(=O)N2CCC[C@H]2C(=O)OC(C)(C)C)C(=O)c2ccccc2C1=O`, the Activity (HepG2 [1]) is reported as 90 - 100%.
With `CCCCCCCC1=C(C)C(=O)c2ccccc2C1=O` the “Ratio IC50” value [3] was 2, the Activity (HepG2 [1]) was “Active” and the Activity (Rattus norvegicus) was “Active”. The Activity (HepG2 [2]) was 60 - 90%.
For `CC1=C(CCCC(=O)N[C@@H](CC(C)C)C(=O)OC(C)(C)C)C(=O)c2ccccc2C1=O`, the Activity (HepG2 [1]) was “inactive” and the Activity (HepG2 [2]) was 90%.
With `CC1=C(CCCC(=O)N2CCC[C@H]2C(=O)O)C(=O)c2ccccc2C1=O` the Activity (HepG2 [2]) was 5 - 70%.
In the case of `CC1=C(CCC(C)C)C(=O)c2ccccc2C1=O`, the “Ratio IC50” value [3] is reported as 2.
For `CC1=C(CCCCCCCCCCO)C(=O)c2ccccc2C1=O`, the “Ratio IC50” value [3] was 2, the Activity (HepG2 [1]) was “Active” and the Activity (Rattus norvegicus) was “Active”. For the same compound, the Activity [4] was -0.768 V and the Activity [5] was -0.845 V.
In the case of `CC1=C(CCCCCC(=O)O)C(=O)c2ccccc2C1=O`, the Activity (HepG2 [1]) is reported as “Active” and the Activity (HepG2 [2]) is reported as 60 - 90%.
Work on `COc1ccc(CCNC(=O)CCCC2=C(C)C(=O)c3ccccc3C2=O)cc1OC` yielded an Activity (HepG2 [1]) of 100% and an Activity (HepG2 [2]) of 100%.
In the case of `CCCCCCCCCCC1=C(C)C(=O)c2ccccc2C1=O`, the “Ratio IC50” value [3] is reported as 2, the Activity (HepG2 [1]) is reported as “inactive” and the Activity (Rattus norvegicus) is reported as “inactive”.
With `COc1ccc(CC2=C(C)C(=O)c3ccccc3C2=O)cc1OC` the “Ratio IC50” value [3] was 2 and the Activity (HepG2 [2]) was 60 - 90%.
In the case of `CCCCCCOC(=O)CCC1=C(C)C(=O)c2ccccc2C1=O`, the “Ratio IC50” value [3] is reported as 2 and the Activity (HepG2 [2]) is reported as <30%.
In the case of `CCCCCCCC/C=C\CCCCCCCC1=C(C)C(=O)c2ccccc2C1=O`, the “Ratio IC50” value [3] is reported as 2.
In the case of `CC1=C(CCC(=O)O)C(=O)c2ccccc2C1=O`, the “Ratio IC50” value [3] is reported as 2, the Activity (HepG2 [1]) is reported as “Active” and the Activity (HepG2 [2]) is reported as 60 - 90%.
In the case of `CCCCCCC1=C(C)C(=O)c2ccccc2C1=O`, the “Ratio IC50” value [3] is reported as 2, the Activity (HepG2 [1]) is reported as “Active” and the Activity (Rattus norvegicus) is reported as “Active”. For the same compound, the Activity (HepG2 [2]) was 60 - 90%.
With `CC1=C(CC2CCC(=O)O2)C(=O)c2ccccc2C1=O` (stereo unspecified) the “Ratio IC50” value [3] was 2 and the Activity (HepG2 [2]) was 60 - 90%.
In the case of `COC1=C(OC)C(=O)C(CCCCCCCCCCO)=C(C)C1=O` [IDEBENONE], the Activity [4] is reported as -0.637 V, the Activity (HepG2 [2]) is reported as 60 - 90% and the Activity [5] is reported as -0.714 V.
In the case of `CCCCOC(=O)CCCC1=C(C)C(=O)c2ccccc2C1=O`, the “Ratio IC50” value [3] is reported as 2 and the Activity (HepG2 [2]) is reported as <30%.
With `CC1=C(CCC(F)(F)F)C(=O)c2ccccc2C1=O` the Activity (HepG2 [2]) was 60 - 90%.
With `C=CCCC1=C(C)C(=O)c2ccccc2C1=O` the “Ratio IC50” value [3] was 2 and the Activity (HepG2 [2]) was 60 - 90%.
In the case of `CCOC(=O)CCCC1=C(C)C(=O)c2ccccc2C1=O`, the “Ratio IC50” value [3] is reported as 2 and the Activity (HepG2 [2]) is reported as <30%.
With `CC1=C(CCCCCCCCC2CO2)C(=O)c2ccccc2C1=O` (stereo unspecified) the “Ratio IC50” value [3] was 2 and the Activity (HepG2 [2]) was 60 - 90%.
With `CC1=C(CC(C)CCCC(C)C)C(=O)c2ccccc2C1=O` (stereo unspecified) the “Ratio IC50” value [3] was 2 and the Activity (HepG2 [2]) was 60 - 90%.
For `CC1=C(CCCC(=O)N[C@@H](Cc2ccccc2)C(=O)O)C(=O)c2ccccc2C1=O`, the Activity (HepG2 [1]) was 90 - 100% and the Activity (HepG2 [2]) was 5 - 70%.
For `CC1=C(CCCC(=O)N[C@H](CO)Cc2ccccc2)C(=O)c2ccccc2C1=O`, the Activity (HepG2 [1]) was 100% and the Activity (HepG2 [2]) was 100%.
In the case of `COC(=O)[C@H](NC(=O)CCCC1=C(C)C(=O)c2ccccc2C1=O)c1ccccc1`, the Activity (HepG2 [1]) is reported as 90 - 100%.
For `CC1=C(CCC(C)O)C(=O)c2ccccc2C1=O` (stereo unspecified), the “Ratio IC50” value [3] was 2, the Activity (HepG2 [1]) was “Active” and the Activity (Rattus norvegicus) was “Active”. For the same compound, the Activity (HepG2 [2]) was 60 - 90%.
For `CC1=C(CCCC(=O)N[C@@H](Cc2ccc(O)cc2)C(=O)OC(C)(C)C)C(=O)c2ccccc2C1=O`, the Activity (HepG2 [1]) was “inactive” and the Activity (HepG2 [2]) was 90%.
For `CC1=C(CC(C)(O)C(F)(F)F)C(=O)c2ccccc2C1=O` (stereo unspecified), the Activity (HepG2 [2]) was 60 - 90%.
With `CC1=C(CCCCC(=O)O)C(=O)c2ccccc2C1=O` the Activity (HepG2 [1]) was “Active” and the Activity (HepG2 [2]) was 60 - 90%.
With `CC(=O)CCC1=C(C)C(=O)c2ccccc2C1=O` the “Ratio IC50” value [3] was 2, the Activity (HepG2 [1]) was “Active” and the Activity (Rattus norvegicus) was “Active”. The Activity (HepG2 [2]) was 60 - 90%.
In the case of `CC1=C(CCC2CCCC2)C(=O)c2ccccc2C1=O`, the “Ratio IC50” value [3] is reported as 2 and the Activity (HepG2 [2]) is reported as 60 - 90%.
In the case of `CC1=C(CCCC(=O)NCC(=O)OC(C)(C)C)C(=O)c2ccccc2C1=O`, the Activity (HepG2 [1]) is reported as 90 - 100%.
For `CCCCCCOC(=O)CCCC1=C(C)C(=O)c2ccccc2C1=O`, the “Ratio IC50” value [3] was 2 and the Activity (HepG2 [2]) was <30%.
For `CC1=C(CCCc2ccccc2)C(=O)c2ccccc2C1=O`, the “Ratio IC50” value [3] was 2.
For `COC(=O)[C@@H](NC(=O)CCCC1=C(C)C(=O)c2ccccc2C1=O)c1ccccc1`, the Activity (HepG2 [1]) was 90 - 100%.
In the case of `C=CCCCCCCCCC1=C(C)C(=O)c2ccccc2C1=O`, the “Ratio IC50” value [3] is reported as 2 and the Activity (HepG2 [2]) is reported as 60 - 90%.
In the case of `CC1=C(CCCC(=O)N[C@@H](Cc2ccc(OC(=O)CCCC3=C(C)C(=O)c4ccccc4C3=O)cc2)C(=O)OC(C)(C)C)C(=O)c2ccccc2C1=O`, the Activity (HepG2 [1]) is reported as 90 - 100%.
For `CCOC(=O)CCC1=C(C)C(=O)c2ccccc2C1=O`, the “Ratio IC50” value [3] was 2, the Activity (HepG2 [1]) was “inactive” and the Activity (Rattus norvegicus) was “Active”. For the same compound, the Activity (HepG2 [2]) was <30%.
In the case of `CCCCOC(=O)CCC1=C(C)C(=O)c2ccccc2C1=O`, the “Ratio IC50” value [3] is reported as 2 and the Activity (HepG2 [2]) is reported as <30%.
For `CCCCCCCCC1=C(C)C(=O)c2ccccc2C1=O`, the “Ratio IC50” value [3] was 2, the Activity (HepG2 [1]) was “Active” and the Activity (Rattus norvegicus) was “Active”. For the same compound, the Activity (HepG2 [2]) was 60 - 90%.
For `CC1=C(CC[C@@H](C)[C@H]2CC[C@H]3[C@@H]4CC[C@@H]5C[C@H](O)CC[C@]5(C)[C@H]4C[C@H](O)[C@]23C)C(=O)c2ccccc2C1=O`, the “Ratio IC50” value [3] was 2.
`CC1=C(CCCC(=O)NCCc2ccc(O)cc2)C(=O)c2ccccc2C1=O` gave an Activity (HepG2 [1]) of 100% and an Activity (HepG2 [2]) of 100%.
In the case of `CC1=C(CCCC(=O)N[C@@H](CC(C)C)C(=O)O)C(=O)c2ccccc2C1=O`, the Activity (HepG2 [2]) is reported as 5 - 70%.
